# Measurements as given in article PMC3398245 (Analytical Biochemistry, 2012).
# Tests used:
# GST-RIP1 kinase domain [1] = target: T1, GST-RIP1 kinase domain (Homo sapiens, UniProt Q13546); experiment: FP competition assay with fluorescein-Nec-3; type: binding; details: competition with 50 nM 26, 3.4 µM GST-RIP1, 3% DMSO
# T1 sequence (Q13546 8-327): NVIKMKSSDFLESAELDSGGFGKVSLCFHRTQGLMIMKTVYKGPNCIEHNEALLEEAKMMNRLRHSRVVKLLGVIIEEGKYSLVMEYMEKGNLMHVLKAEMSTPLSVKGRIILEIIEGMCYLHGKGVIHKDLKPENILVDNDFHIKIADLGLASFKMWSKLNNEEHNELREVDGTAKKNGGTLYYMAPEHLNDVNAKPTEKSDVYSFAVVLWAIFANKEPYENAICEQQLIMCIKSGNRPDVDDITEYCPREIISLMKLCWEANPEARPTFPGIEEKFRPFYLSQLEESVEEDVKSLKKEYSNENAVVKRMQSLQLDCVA
# Outline: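 Human RIP1 kinase domain (aa 8–327) as a GST fusion, expressed in baculovirus-infected Sf9 cells and purified by glutathione affinity and gel filtration. Tracer (50 nM) preincubated 5 min with 3.4 µM protein. Test compound titrated 0–100 µM at 3% final DMSO, then 10 min incubation. FP read at ex 485/em 535 nm in mP. IC50 from nonlinear variable-slope fit.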
# GST-RIP1 kinase domain [2] = target: T1, GST-RIP1 kinase domain; experiment: FP competition assay with fluorescein-Nec-1; type: binding; details: competition with 50 nM 20, 2.6 µM GST-RIP1, 3% DMSO
Compound,IC50 (GST-RIP1 kinase domain [1]),IC50 (GST-RIP1 kinase domain [2])
CN1C(=O)C(Cc2c[nH]c3ccccc23)NC1=S (stereo not shown) [Compound 1],7 ± 0.7 µM,9.9 ± 0.6 µM
COc1ccc2c(c1)C1=NN(C(C)=O)C(c3ccc(F)cc3)C1CC2 (stereo not shown) [Compound 7],3.9 ± 0.7 µM,10.7 ± 1.8 µM
